pIC50, pKi: −log10 of the molar value.

Molecular target in one experiment: not listed separately
As to the kind of experiment: Binding affinity against alpha-1A adrenergic receptor.
Molecule `N#Cc1ccccc1N1CCN(CC(Cn2nc(-c3ccc(I)cc3)c3c2CCN(C(N)=O)C3)OC(N)=O)CC1` (stereo unspecified) gave a negative-log Ki (pKi) of 7.92. `N#Cc1ccccc1N1CCN(CC(O)Cn2nc(-c3ccc(I)cc3)c3c2CCN(C(N)=O)C3)CC1` (stereo unspecified) had a pKi of 7.44.

For a further experiment, the target named is Cathepsin S (Homo sapiens, UniProt P25774). As to the kind of experiment: Inhibitory concentration against cathepsin S.
Sequence of Cathepsin S (P25774 whole entry): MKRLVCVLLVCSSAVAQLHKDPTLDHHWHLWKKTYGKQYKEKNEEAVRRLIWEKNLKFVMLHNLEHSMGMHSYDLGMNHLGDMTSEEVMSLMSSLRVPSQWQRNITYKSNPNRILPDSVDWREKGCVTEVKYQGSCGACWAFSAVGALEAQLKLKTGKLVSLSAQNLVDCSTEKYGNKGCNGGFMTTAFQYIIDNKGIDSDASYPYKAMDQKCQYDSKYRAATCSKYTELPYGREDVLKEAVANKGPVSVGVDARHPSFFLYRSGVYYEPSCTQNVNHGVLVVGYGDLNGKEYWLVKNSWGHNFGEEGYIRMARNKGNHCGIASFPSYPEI
For `CC(=O)N1CCc2c(c(-c3ccc(C(F)(F)F)cc3)nn2CC(O)CN2CCC(n3c(=O)n(C)c4ccccc43)CC2)C1` (stereo unspecified), the negative-log IC50 (pIC50) was 6.96. On to `CCCCn1c(=O)n(C2CCN(CC(O)Cn3nc(-c4ccc(Cl)c(C)c4)c4c3CCN(C(C)=O)C4)CC2)c2ccccc21` (stereo unspecified), for which the negative logarithm of the IC50 (pIC50) is 6.85. This pIC50 and that of the molecule before are within 0.2 log units of each other.

The molecule `CC(=O)N1CCc2c(c(-c3ccc(C(F)(F)F)cc3)nn2C[C@@H](O)CN2CCC(n3c(O)nc4ccc(Cl)cc43)CC2)C1` had a negative logarithm of the IC50 (pIC50) of 6.70. Still for that read-out and setting: the figure for `CC(=O)N1CCc2c(c(-c3ccc(C(F)(F)F)cc3)nn2CC(O)CN2CCC(n3c(=O)[nH]c4ccccc43)CC2)C1` (stereo unspecified) is 7.00.

Molecule `CC(=O)N1CCc2c(c(-c3ccc(Cl)c(C)c3)nn2CC(O)CN2CCC(n3c(=O)[nH]c4ccccc43)CC2)C1` (stereo unspecified) had a negative-log IC50 (pIC50) of 6.89.

Consider `Cn1c(=O)n(C2CCN(CCCn3nc(-c4ccc(Cl)c(Cl)c4)c4c3CCN(S(C)(=O)=O)C4)CC2)c2ccccc21`, for which the pIC50 is 7.30. Same read-out and setting: next, `CC(=O)N1CCc2c(c(-c3ccc(Cl)cc3)nn2CC(O)CN2CCN(C(c3ccc(F)cc3)c3ccc(F)cc3)CC2)C1` (stereo unspecified): 6.00; `CS(=O)(=O)N1CCc2c(c(-c3ccc(Br)cc3)nn2CC(O)CN2CCC(n3c(=O)[nH]c4ccc(Cl)cc43)CC2)C1` (stereo unspecified): 7.30; `CS(=O)(=O)N1CCc2c(c(-c3ccc(Br)cc3)nn2CCCN2CCC(n3c(=O)[nH]c4ccccc43)CC2)C1`: 7.30.

With `CC(=O)N1CCc2c(c(-c3ccc(Cl)c(C)c3)nn2C[C@H](O)CN2CCC(n3c(=O)[nH]c4ccc(Cl)cc43)CC2)C1`, the pIC50 was 6.46. This pIC50 is 0.84 log units lower than that of the molecule before. Molecule `COc1ccc2c(c1)[nH]c(=O)n2C1CCN(CC(O)Cn2nc(-c3ccc(Br)cc3)c3c2CCN(C(C)=O)C3)CC1` (stereo unspecified) had a pIC50 of 6.85. Against the preceding molecule, the pIC50 is 0.39 log units higher. `CC(=O)N1CCc2c(c(-c3ccc(Cl)c(C)c3)nn2CC(O)CN2CCC(n3c(=O)n(C(C)C)c4ccccc43)CC2)C1` (stereo unspecified) had a negative-log IC50 (pIC50) of 7.00. The pIC50 values of the last two molecules are within 0.2 log units of each other. Same read-out and setting: the figure for `Cn1c(=O)n(C2CCN(CCCn3nc(-c4ccc(Br)cc4)c4c3CCN(S(C)(=O)=O)C4)CC2)c2ccccc21` is 6.85; for `CC(=O)N1CCc2c(c(-c3ccc(Br)cc3)nn2CC(O)CN2CCC(n3c(=O)[nH]c4cc(Cl)c(Cl)cc43)CC2)C1` (stereo unspecified) it is 6.96. In turn, `CS(=O)(=O)N1CCc2c(c(-c3ccc(C(F)(F)F)cc3)nn2CC(O)CN2CCC(n3c(=O)[nH]c4ccccc43)CC2)C1` (stereo unspecified) showed a pIC50 of 7.30. Still for that read-out and setting: next, `Cc1cc(-c2nn(CC(O)CN3CCC(n4c(=O)[nH]c5ccccc54)CC3)c3c2CN(S(C)(=O)=O)CC3)ccc1Cl` (stereo unspecified): 7.22; `CC(=O)N1CCc2c(c(-c3ccc(Cl)cc3)nn2CC(O)CN2CCC(n3c(=O)[nH]c4ccccc43)CC2)C1` (stereo unspecified): 6.34.

The molecule `CS(=O)(=O)N1CCc2c(c(-c3ccc(C(F)(F)F)cc3)nn2CCCN2CCC(n3c(=O)[nH]c4ccccc43)CC2)C1` showed a negative-log IC50 (pIC50) of 7.30. Still for that read-out and setting: next, `Cn1c(=O)n(C2CCN(CCCn3nc(-c4ccc(C(F)(F)F)cc4)c4c3CCN(S(C)(=O)=O)C4)CC2)c2cc(Cl)ccc21`: 7.00; `CC(=O)N1CCc2c(c(-c3ccc(I)cc3)nn2CC(O)CN2CCC(n3c(=O)[nH]c4ccc(F)cc43)CC2)C1` (stereo unspecified): 6.64; `CC(=O)N1CCc2c(c(-c3ccc(Br)cc3)nn2CC(O)CN2CCC(n3c(=O)[nH]c4cccc(C)c43)CC2)C1` (stereo unspecified): 6.68. Molecule `CC(=O)N1CCc2c(c(-c3ccc(Cl)c(C)c3)nn2CC(O)CN2CCC(n3c(=O)n(C)c4ccccc43)CC2)C1` (stereo unspecified) gave a pIC50 of 6.30. Compared with the last molecule, the pIC50 is 0.38 log units lower.

As for `CS(=O)(=O)N1CCc2c(c(-c3ccc(C(F)(F)F)cc3)nn2CC(O)CN2CCC(n3c(=O)[nH]c4ccc(Cl)cc43)CC2)C1` (stereo unspecified), the negative logarithm of the IC50 (pIC50) was 7.22. Against the preceding molecule, the pIC50 is 0.92 log units higher.

Consider `CC(=O)N1CCc2c(c(-c3ccc(Cl)c(C)c3)nn2CC(O)CN2CCC(n3c(=O)[nH]c4cc(C)ccc43)CC2)C1` (stereo unspecified), for which the pIC50 was 7.00.

In turn, `CCn1c(=O)n(C2CCN(CC(O)Cn3nc(-c4ccc(Cl)c(C)c4)c4c3CCN(C(C)=O)C4)CC2)c2ccccc21` (stereo unspecified) had a pIC50 of 6.51.

`Cn1c(=O)n(C2CCN(CC(O)Cn3nc(-c4ccc(C(F)(F)F)cc4)c4c3CCN(S(C)(=O)=O)C4)CC2)c2cc(Cl)ccc21` (stereo unspecified) had a negative-log IC50 (pIC50) of 7.10.

`CC(=O)N1CCc2c(c(-c3ccc(I)cc3)nn2CC(O)CN2CCC(n3c(=O)[nH]c4ccccc43)CC2)C1` (stereo unspecified) had a pIC50 of 6.92.

For `CC(=O)N1CCc2c(c(-c3ccc(C(F)(F)F)cc3)nn2C[C@H](O)CN2CCC(n3c(O)nc4ccc(Cl)cc43)CC2)C1`, the negative logarithm of the IC50 (pIC50) was 6.74. The pIC50 values of the last two molecules are within 0.2 log units of each other. `CC(=O)N1CCc2c(c(-c3ccc(Br)cc3)nn2CC(O)CN2CCC(n3c(=O)[nH]c4ccccc43)CC2)C1` (stereo unspecified) gave a pIC50 of 7.10. The molecule `Cn1c(=O)n(C2CCN(CCCn3nc(-c4ccc(Cl)c(Cl)c4)c4c3CCN(S(C)(=O)=O)C4)CC2)c2cc(Cl)ccc21` had a pIC50 of 6.82.

A further experiment relates to JY. Description: Inhibitory concentration against Ii degradation in human JY cells (range IC50 = 0.6-0.8 uM). The format is functional, cell-based. An outline of the steps:
(§1)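 Inhibition of invariant chain (Ii) cleavage was measured in human JY cells, an antigen-presenting line. IC50 values are the mean of at least 3 runs.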
With `Cn1c(=O)n(C2CCN(CCCn3nc(-c4ccc(C(F)(F)F)cc4)c4c3CCN(S(C)(=O)=O)C4)CC2)c2cc(Cl)ccc21`, the negative-log IC50 (pIC50) is 6.10.

The subject of a further experiment is JY. As to the kind of experiment: Inhibitory concentration against Ii degradation in human JY cells. The format is functional, cell-based. The method in brief:
as §1
The molecule `N#Cc1ccccc1N1CCN(CC(Cn2nc(-c3ccc(I)cc3)c3c2CCN(C(N)=O)C3)OC(N)=O)CC1` (stereo unspecified) showed a pIC50 of 6.06. On to `CC(=O)N1CCc2c(c(-c3ccc(I)cc3)nn2CC(O)CN2CCN(c3ccccc3C#N)CC2)C1` (stereo unspecified), for which the pIC50 is 5.41. The same measure, in the same setting: next, `N#Cc1ccccc1N1CCN(CC(O)Cn2nc(-c3ccc(I)cc3)c3c2CCN(C(N)=O)C3)CC1` (stereo unspecified): 5.89.

The term pKi denotes the Ki on a negative log10 scale, so that one unit is a factor of ten. Lower therefore signals a high Ki. In general, pIC50 refers to the IC50 on a negative log10 scale, so that one unit is a factor of ten. Read a low pIC50 as a high IC50.

The record behind these values is ChEMBL document CHEMBL1141911, “Discovery and SAR studies of a novel series of noncovalent cathepsin S inhibitors” (Bioorg Med Chem Lett, 2005).
